We go through 37 sequences from the array DNA melting data of Ke et al. (doi:10.1101/2024.01.08.574731).

A short description of data set [1]: melting temperature; fluorescence melt of hairpins on a sequencing array, two-state fit, raised by 9.35 °C to match UV melts. The following applies: sodium 0.088 M. The procedure, abridged: (§1)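 Two-state fits, bootstrapped, provided melting temperature and folding enthalpy from Cy3 fluorescence normalised to pre-quench Cy3 and to control constructs. Library hairpins with annealed Cy3 and quencher oligos were imaged on a sequenced MiSeq flow cell in 50 mM Na-HEPES pH 8.0, 25 mM NaCl, at 2.5 °C intervals up to 60 °C. Four replicates were combined with inverse-variance weighting. A 9.35 °C upward shift was applied to fitted temperatures to match UV melts.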

The nature of data set [2]: folding enthalpy; higher = less favourable; fluorescence melt of hairpins on a sequencing array, two-state fit. As to conditions: sodium 0.088 M. In short, it runs like this:
as §1

As to GTACAAGGAAACTCGTAC ((((.((....)).)))), the Tm in data set [1] was determined as 29.1 °C. Further, in data set [2], the folding enthalpy was -22 kcal/mol.
For the sequence GTACACGAAAGTGATTAC ((((((....)))..))), the Tm in data set [1] was 27.4 °C. Further, the folding enthalpy in data set [2] is -14.6 kcal/mol.
The corresponding values for GTACACGAAAGTGCTAC ((((((....))).))) are 39.9 °C and -15.9 kcal/mol.
For GTACACGAAAGTGGATAC ((((((....)))..))) the same measures were 34.5 °C and -11.8 kcal/mol.
For GTACACGAAAGTGTCTAC ((((((....)))..))) the same measures were 35.8 °C and -10.6 kcal/mol.
On to GTACACGAAAGTGTTAC ((((((....))).))), for which the Tm in data set [1] is 42.5 °C. Besides, the folding enthalpy in data set [2] is -12.9 kcal/mol.
As to GTACACGAAAGTGTTTAC ((((((....)))..))), the Tm in data set [1] is 29 °C. Further, the folding enthalpy in data set [2] is -9.29 kcal/mol.
The corresponding values for GTACATGAAAATGTAC ((((((....)))))) are 51.2 °C and -33.9 kcal/mol.
Turning to GTACCACGAAAGTGTTAC (((.(((....))).))), in data set [1], the Tm was 39.2 °C. In data set [2], the folding enthalpy is -24.1 kcal/mol.
For GTACCAGGAAACCAGTAC ((((..(....)..)))) the same measures were 24.9 °C and -11.4 kcal/mol.
Consider GTACCCGAAAGGGATTAC ((((((....)))..))), for which, in data set [1], the Tm is 25.7 °C. In addition, the folding enthalpy in data set [2] is -9.27 kcal/mol.
For GTACCCGAAAGGGGCTAC ((((((....)))..))) the same measures were 41.4 °C and -14.3 kcal/mol.
As to GTACCCGAAAGGGGGTAC ((((((....)))..))), the Tm in data set [1] turned out to be 49.6 °C. In data set [2], the folding enthalpy is -18.1 kcal/mol.
For GTACCCGAAAGGGTATAC ((((((....)))..))), in data set [1], the Tm was found to be 49.4 °C. Also, the folding enthalpy in data set [2] was -10.4 kcal/mol.
Consider GTACCCGCGAAAGCGTAC (((..(((....)))))), for which the Tm in data set [1] came out at 25.7 °C. In addition, the folding enthalpy in data set [2] is -8.05 kcal/mol.
For GTACCGGAAACGGTAC ((((((....)))))) the same measures were 64.7 °C and -36.6 kcal/mol.
For GTACCGGGAAACCGACAC ((..(((....)))..)) the same measures were 22.9 °C and -8.42 kcal/mol.
For GTACCGGGAAACCGGTAC (((((((....))))))) the same measures were 68.3 °C and -29.2 kcal/mol.
Consider GTACCTGGAAACAGGTAC (((((((....))))))), for which the Tm in data set [1] worked out at 61.9 °C. Also, the folding enthalpy in data set [2] is -41.8 kcal/mol.
For GTACCTGGAAACGGGTAC (((((.(....).))))) the same measures were 50.4 °C and -41.8 kcal/mol.
The corresponding values for GTACGACGAAAGTCATAC (((.(((....))).))) are 39.4 °C and -19 kcal/mol.
The corresponding values for GTACGAGAAATCGTAC ((((((....)))))) are 54.3 °C and -38.2 kcal/mol.
Turning to GTACGAGGAAACCCGTAC (((((.(....).))))), in data set [1], the Tm amounted to 46.5 °C. For the same sequence, in data set [2], the folding enthalpy is -30.8 kcal/mol.
The corresponding values for GTACGCCCGAAAGGGTAC (((..(((....)))))) are 33.2 °C and -11.4 kcal/mol.
For GTACGCCGAAAGGCATAC (((.(((....))).))) the same measures were 44.7 °C and -16.4 kcal/mol.
For GTACGCGAAAGCGCTAC ((((((....))).))) the same measures were 42.2 °C and -13.2 kcal/mol.
For GTACGCGAAAGCGGTTAC ((((((....)))..))), in data set [1], the Tm is 32.7 °C. Further, the folding enthalpy in data set [2] is -8.32 kcal/mol.
The corresponding values for GTACGGGCGAAAGCCTAC (((..(((....)))))) are 30 °C and -8.32 kcal/mol.
The corresponding values for GTACGTCGAAAGACTAC (((.(((....)))))) are 41 °C and -21.9 kcal/mol.
For GTACGTGGAAACACACAC ((..(((....)))..)) the same measures were 27.4 °C and -10.8 kcal/mol.
For GTACGTGGAAACACATAC (((.(((....))).))), the Tm in data set [1] amounted to 32.7 °C. For the same sequence, the folding enthalpy in data set [2] was -22.1 kcal/mol.
The corresponding values for GTACGTGGAAACGCGTAC (((((.(....).))))) are 52.7 °C and -32.2 kcal/mol.
For GTACTAGGAAACTAGTGC (.(((((....))))).) the same measures were 42.8 °C and -26.9 kcal/mol.
The corresponding values for GTACTAGGAAACTGGTAC ((((.((....)).)))) are 42.2 °C and -31.4 kcal/mol.
GTACTCACGAAAGTGTAC (((..(((....)))))): the Tm in data set [1] turned out to be 31.9 °C. The folding enthalpy in data set [2] was -11 kcal/mol.
The corresponding values for GTACTCGAAAGAGGATAC ((((((....)))..))) are 28.5 °C and -13.2 kcal/mol.
The corresponding values for GTACTCGAAAGAGGTTAC ((((((....)))..))) are 26.6 °C and -8.46 kcal/mol.
